Compound activity from PubChem BioAssay.
MC4R ag barr: MC4R agonists recruiting beta-arrestin, primary screen, cell-based, luminescence, agonist arm of biased-ligand search; AID 540308, 2011; activation, % at 8.9 µM; Melanocortin receptor 4 (Homo sapiens), P32245; U2OS MC4R beta-arrestin complementation; percent of melanotan II response, DMSO zero; 360,000 tested, 0.98% active;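 active means activation above a per-plate cutoff, the mean activation of sample wells on that plate plus 3 SD, cut at about 8% in these data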
NTR1 ag: agonists of human NTR1, primary screen, imaging, U2OS cells, beta-arrestin-GFP, high content | Neurotensin receptor type 1 (Homo sapiens), P30989 | NTR1-U2OS beta-arrestin-GFP spot imaging, agonist mode | activation, % at 20 µM | 330,000 tested, 0.17% active;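 active means activation at or above 40% of the spot to cytoplasm intensity ratio, with at least 20 cells analyzed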;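 further: 0% = DMSO without peptide and 100% = 100 nM NTR1 peptide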
Target sequence (P30989 whole entry, looked up): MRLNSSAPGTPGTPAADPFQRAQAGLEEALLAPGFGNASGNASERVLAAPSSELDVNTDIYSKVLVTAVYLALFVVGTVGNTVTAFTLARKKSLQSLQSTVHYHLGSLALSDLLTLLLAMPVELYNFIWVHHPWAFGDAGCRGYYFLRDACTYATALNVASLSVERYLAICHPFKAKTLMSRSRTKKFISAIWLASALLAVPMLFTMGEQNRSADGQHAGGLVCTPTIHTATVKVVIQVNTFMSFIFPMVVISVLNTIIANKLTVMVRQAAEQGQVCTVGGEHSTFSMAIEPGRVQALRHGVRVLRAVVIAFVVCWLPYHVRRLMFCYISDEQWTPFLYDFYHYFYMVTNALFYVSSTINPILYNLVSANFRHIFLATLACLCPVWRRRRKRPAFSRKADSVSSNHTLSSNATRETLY
Tb MetRS inh: T. brucei MetRS inhibitors, primary screen, biochemical, luminescence. methionyl-tRNA synthetase (Trypanosoma brucei brucei). purified T. brucei MetRS, ATP depletion, Kinase-Glo luminescence. inhibition, % at 11.9 µM. 360,000 tested, 0.4% active. AID 624268, 2012;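 active means inhibition above a per-plate cutoff of the control wells' mean inhibition plus 3 SD, cut at about 5.5% in these data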;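 further: 0% = DMSO wells median and 100% = median of wells with control inhibitor compound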
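Material: parasite MetRS enzyme / Replication: singlicate, one well per compound / Signal: luminescence of leftover ATP / Schedule: 2 h aminoacylation at 25 °C after 15 min preincubation / Medium: HEPES-MgCl2-KCl buffer plus DTT, spermine, BSA, pyrophosphatase / Doses: 11.9 µM single point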
aDG glyco up: activators of alpha-DG glycosylation, primary screen, uHTS, Pro5-aDG cells, AlphaScreen; alpha-DG glycosylation AlphaScreen (IIH6); 0% Pro5, 100% B10-LARGE cell signal; activation, % at 10 µM; 360,000 tested, 0.22% active; AID 624168, 2012;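 active means activation of at least 8% versus controls, or a plate z-score of at least 8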;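 further: Pro5 are CHO cells carrying HIG-tagged alpha-DG that lacks glycosylation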
MC4R antagonist: MC4R antagonists of cAMP signaling, primary screen, cell-based, TR-FRET, antagonist arm of biased-ligand search | MC4R-expressing cells, MTII-stimulated cAMP, LANCE TR-FRET | inhibition, % at 6.5 µM | Melanocortin receptor 4 (Homo sapiens), P32245 | AID 540295, 2011 | 360,000 tested, 0.48% active;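 active means inhibition above its plate's cutoff, the mean of tested wells on that plate plus 3 SD, cut at about 29% in these data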;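 further: 0% = Melanotan II alone and 100% = Melanotan II plus saturating MCL0020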
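Material: U2OS-MC4R stable cell line | Reagent: Melanotan II challenge after compound preincubation | Doses: One concentration, 6.5 µM nominal | Incubation: 30-min compound preincubation, 1-h Melanotan II challenge, 1-h detection, room temperature | Signal: TR-FRET cAMP assay | Replicates: One well per compound, no replicates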
H9c2 TAG inh: inhibitors of triacylglycerol accumulation, primary screen, cell-based, uHTS, fluorescence, H9c2 | H9c2 cells, Nile Red lipid (TAG) fluorescence; cells loaded with 200 µM oleic acid | inhibition, % at 12.5 µM | 230,000 tested, 0.66% active | AID 651582, 2012;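 active means pattern-corrected inhibition of lipid staining of at least 50% with the nuclear-stain viability signal not falling by more than 50%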;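 further: 0% = DMSO wells and 100% = triacsin C control wells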
MC4R barr ag: MC4R beta-arrestin agonists, retest, confirmation, cell-based, luminescence, U2OS | shares compounds with MC4R ag barr | 2,400 tested, 31% active | U2OS MC4R beta-arrestin recruitment; scaled DMSO 0%, Melanotan II 100% | activation, % at 8.9 µM;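 active means mean activation across replicates above the hit cutoff set in the earlier primary screen, cut at about 8% in these data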
MOR DOR agonist: agonists of MOR-DOR heterodimerization, counter-screen for MC4R biased agonist project, cell-based, luminescence; shares compounds with MC4R ag barr; U2OS PathHunter beta-arrestin, beta-gal luminescence; percent of deltorphin B response, DMSO zero; activation, % at 9.2 µM; 2,400 tested, 5.8% active; AID 602194, 2012;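 active means mean activation across replicates exceeds the hit threshold derived in the earlier primary screen, cut at about 18% in these data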;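 further: 100% = deltorphin B at 0.9 µM final and 0% = DMSO alone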
Starred values were filed as active, the others as inactive; . = no result shown. This is a sample that favours compounds with a hit; in the whole collection about 2.4% have one here.

SMILES	MC4R ag barr	NTR1 ag	Tb MetRS inh	aDG glyco up	MC4R antagonist	H9c2 TAG inh	MC4R barr ag	MOR DOR agonist
Cc1c(NC(=O)COC(=O)c2cc(-c3ccc(-c4ccccc4)cc3)nc3ccccc23)c(=O)n(-c2ccccc2)n1C	18*	.	-1	0	4	-3	1	3
COc1ccc(C(=O)Nc2cc(Cl)ccc2OC(=O)c2ccc(OC)cc2)cc1	14*	1	0	0	16	.	2	2
Oc1ccccc1-c1nc(NCc2ccccc2)c2ccccc2n1	12*	11	-1	0	2	.	8	5
C=C(C)c1cccc(C(C)(C)NC(=O)N(Cc2ccccc2)Cc2ccco2)c1	17*	0	0	0	1	.	-1	5
N#Cc1ccc(-c2ccc(OCC(=O)NCC(=O)Nc3ccc(F)c(F)c3F)cc2)cc1	18*	1	-1	0	11	.	0	8
CCCCN(C=O)c1c(CC)nc2ccc(C(=O)N3CCN(S(=O)(=O)CC)CC3)cn12	-1	.	0	0	0	0	.	.
CCCCn1c(=S)[nH]c2ccc(N3CCOCC3)cc2c1=O	.	4	.	.	.	.	.	.
O=C(NC(=S)Nc1cccc(NC(=O)c2ccccc2Cl)c1)c1cccs1	14*	6	0	0	1	.	1	1
O=C(OCc1ccccc1)N1CCC2CC1c1ccc(Cl)cc12 (centres undefined)	1	.	-2	1	1	9	.	.
COc1ccc(C(=O)COC(=O)c2ccc(-n3cnnn3)cc2)c(OC)c1	13*	4	0	0	11	6	5	6
CCOC(=O)CC1(C)Oc2ccccc2N1S(=O)(=O)c1ccc(C)cc1 (centres undefined)	.	.	0	1	.	.	.	.
Cc1cc(C)c2sc(N(CCCN(C)C)C(=O)c3ccc(Br)s3)nc2c1	16*	8	0	1	2	28	21*	14
O=C(NCCCN1CCOCC1)/C(=C/c1ccc(-c2cccc([N+](=O)[O-])c2)o1)NC(=O)c1ccccc1	-1	.	0	0	-19	17	.	.
NC(Cc1ccc(F)cc1)c1csc(Nc2cc(Oc3ccccc3)ncn2)n1 (centres undefined)	13*	.	0	6	-3	37	14*	12
O=C(NCc1ccco1)c1ccc2sc([C@@H]3O[C@H](CO)[C@H](O)[C@H](O)[C@H]3O)nc2c1	-1	.	0	0	3	-3	.	.
COC(=O)c1sccc1NC(=O)Nc1ccc(Cl)c(Cl)c1	13*	-1	0	0	-1	5	3	6
OC[C@@H]1CN(Cc2ccncc2)C[C@H](n2cnc3c(N4CCOCC4)ncnc32)O1	2	.	0	0	2	11	.	.
Cc1nnc2n(-c3ccccc3)c(=O)c3c4c(sc3n12)COC(C)(C)C4	0	0	-1	0	4	1	.	.
CCCNC(=O)C[C@@H]1CC[C@H]2NC[C@H](O)COC[C@@H]2O1	.	.	0	0	.	.	.	.
Cc1ccc(NC(=O)C(C)c2ccc(-c3ccccc3)c(F)c2)c(C)c1 (centres undefined)	9.6*	6	-1	0	11	.	2	5
CCNS(=O)(=O)c1ccc2nc(NC(=O)/C=C/c3cc(OC)c(OC)c(OC)c3)sc2c1	0	2	0	0	-3	.	.	.
O=C(CNC(=O)c1ccc(Br)o1)Nc1cccc(-c2cnc3ccccc3n2)c1	16*	7	-1	0	9	-9	0	4
Clc1ccc(NCc2nnc3n2CCCCC3)cc1	-1	0	0	0	3	.	.	.
Cc1ccc(C(=O)OCC(=O)Nc2cc(C(C)(C)C)no2)c(C)c1	9.9*	5	0	0	18	-11	7	10
Cc1ccc2cc3c(NC(=O)c4ccco4)nn(CC(C)C)c3nc2c1	13*	0	-1	1	7	-29	-2	3
SMILES	MC4R ag barr	NTR1 ag	Tb MetRS inh	aDG glyco up	MC4R antagonist	H9c2 TAG inh	MC4R barr ag	MOR DOR agonist
Cc1ccccc1C(=O)Nc1cccc(NC(=S)NC(=O)c2cccs2)c1	5	12	-1	0	9	-3	.	.
COc1cc2c(cc1OC)C(COc1ccccc1OC)N(C(=O)C(C)C)CC2 (centres undefined)	-2	-1	-1	0	5	24	.	.
COc1ccc2c(c1)c(C(=O)CN1CCOCC1)c(C)n2C	-1	0	0	0	11	-23	.	.
COc1ccccc1Cc1c(-c2cccc(Cl)c2)nc2ccc(Br)cn12	.	.	-1	0	.	.	.	.
O=C(NCC(c1ccco1)N1CCN(c2ccccc2)CC1)C1CCCCC1 (centres undefined)	-1	.	0	0	8	-2	.	.
COC(=O)c1ccc2c(c1)C(C)(C)C(/C=C/c1ccc(OC)c(OC)c1OC)=[N+]2C	-1	38	-1	-1	9	125	.	.
O=C(Nc1ccccc1)c1cc2ccccc2c(=O)s1	13*	3	-2	0	-4	.	0	5
C[C@H](NC(=O)[C@@H]1CCCN1C(=O)[C@@H]1CCCN1C(=O)OC(C)(C)C)c1ccccc1	.	.	-1	0	.	.	.	.
O=C(N/N=C/c1ccccc1O)c1ccncc1	-1	2	0	1	-3	-20	.	.
Cc1cc(NC(=O)CSc2nc(-c3ccc(Cl)cc3)cs2)no1	18*	7	0	0	-3	.	8	8
CS(=O)(=O)Oc1ccc2c(c1)O/C(=C\c1cccnc1)C2=O	-2	2	0	0	-8	0	.	.
CNC(=O)/C(C#N)=C/c1ccc(-c2nc3ccccc3s2)o1	38*	0	-1	0	-9	0	1	5
Cc1ccc(NC2=NC(c3ccc(O)cc3)n3c(nc(C)cc3=O)N2)cc1 (centres undefined)	-2	1	1	0	2	.	.	.
